Source: PubChem (Johns Hopkins Ion Channel Center)
Compounds with a hit are over-represented: about 3.5% of the library has one in this group of screens.
RGS4 inh: RGS4 inhibitors, primary screen, cell-based, HEK293 M3R inducible RGS4, calcium flux. Regulator of G-protein signaling 4 (Homo sapiens), P49798. Fluo-4 calcium flux; active compounds read high; triggered by carbachol at its EC20. B-score at 10 µM. actives 0.45% (n = 310,000). AID 463165, 2010;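 active means B-score, a plate-corrected calcium signal, over three deviations above library mean, with baseline fluorescence within five deviations of library mean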;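 further: RGS4 expression induced by doxycycline in cells with stable M3 receptor; B-score is computed from the integrated fluorescence ratio over baseline after carbachol; higher B-score means a larger calcium signal and so more RGS4 inhibition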
Target sequence (P49798 whole entry, looked up): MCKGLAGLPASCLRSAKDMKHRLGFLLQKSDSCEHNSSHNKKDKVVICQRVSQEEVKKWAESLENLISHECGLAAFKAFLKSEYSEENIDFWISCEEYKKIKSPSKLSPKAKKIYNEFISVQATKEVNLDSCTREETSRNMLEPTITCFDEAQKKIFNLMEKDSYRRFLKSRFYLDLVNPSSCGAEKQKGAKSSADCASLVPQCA
MrgX1 ag: agonists of human MrgX1 receptor, primary screen, HEK293 cells, Fluo-4 calcium flux; Mas-related G-protein coupled receptor member X1 (Homo sapiens), Q96LB2; Fluo-4 calcium fluorescence, agonist mode; active compounds read high; B-score at 10 µM; actives 0.44% (n = 310,000);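 active means calcium response B-score plate-corrected fluorescence ratio at least 3 library SD, with starting fluorescence B-score inside 5 SD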
Target sequence (Q96LB2 whole entry, looked up): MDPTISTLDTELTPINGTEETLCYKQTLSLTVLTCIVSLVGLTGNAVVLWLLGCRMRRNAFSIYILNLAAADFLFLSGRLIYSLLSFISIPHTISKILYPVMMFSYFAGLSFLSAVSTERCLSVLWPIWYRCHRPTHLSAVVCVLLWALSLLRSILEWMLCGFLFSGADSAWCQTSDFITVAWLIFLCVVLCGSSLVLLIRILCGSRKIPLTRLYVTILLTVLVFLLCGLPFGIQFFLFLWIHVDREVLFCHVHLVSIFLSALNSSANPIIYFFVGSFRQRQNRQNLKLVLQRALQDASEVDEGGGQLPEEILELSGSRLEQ
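Test system: Stable human MrgX1 HEK293 cell line | Schedule: Overnight plating before 1 h dye loading | Read-out basis: Baseline-normalised fluorescence change ratio, B-scored | Detection: Kinetic calcium dye fluorescence, Fluo-4 NW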
MrgX1 allo act: positive allosteric modulators of MrgX1, primary screen, HEK293 cells, Fluo-4 calcium flux. AID 588675, 2011. Mas-related G-protein coupled receptor member X1 (Homo sapiens), Q96LB2. B-score at 10 µM. FDSS; active compounds read high. actives 0.63% (n = 310,000);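 active means plate-corrected calcium response at least 3 library SD above typical, normal starting fluorescence, not activating the receptor alone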;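 further: compound read alongside a low EC10 to EC30 dose of BAM8-22 agonist; peak minus trough fluorescence over baseline measured at the second addition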
RGS4 pot: RGS4 potentiators or activators, primary screen, cell-based, HEK293 M3R inducible RGS4, calcium flux | carbachol calcium flux Fluo4; active compounds read low | B-score at 10 µM | actives 0.92% (n = 310,000) | AID 463111, 2010;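 active means B-score of the integrated calcium signal more than 4 SD below the library mean, with starting fluorescence not abnormally high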;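 further: negative B-score means reduced calcium response which marks RGS4 activation or potentiation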
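Reagent: ECmax carbachol challenge; Test system: M3R-expressing HEK293 line, RGS4 induced by doxycycline; Schedule: overnight RGS4 induction, 30 min dye load 37 °C, 20 min compound RT; Detection: calcium dye Fluo4 fluorescence; Read-out: Agonist-evoked peak-minus-minimum fluorescence over baseline, integrated ratio, B score.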
MrgX1 antagonist: antagonists of human MrgX1 receptor, primary screen, HEK293 cells, Fluo-4 calcium flux; Mas-related G-protein coupled receptor member X1 (Homo sapiens), Q96LB2; BAM8-22 antagonism; active compounds read low; B-score at 10 µM; actives 1.3% (n = 310,000); AID 588676, 2011;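 active means calcium-response B-score plate-corrected more than 3 library SD below zero, starting fluorescence within 5 deviations, no agonist response on first addition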;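 further: peak minus trough fluorescence over baseline after final BAM8-22 challenge near maximal dose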
MrgX1 antag conf: MrgX1 receptor antagonists, duplicate retest, confirmation, HEK293 cells, Fluo-4 calcium flux; shares compounds with MrgX1 antagonist; BAM8-22 calcium flux; active compounds read low; remaining BAM8-22 calcium response % of control (active compounds read low), % at 10 µM; actives 19% (n = 2,300); AID 602420, 2012;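 active means remaining agonist calcium response no higher than 100% minus 3 SD of agonist-only control wells, with starting fluorescence near control levels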;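 further: agonist BAM8-22 given at a near maximal EC90 to ECmax level; peak minus minimum fluorescence divided by baseline after agonist addition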
HEK293 Ca flux: nonspecific calcium signal in parental HEK293, confirmation, counter-screen for MrgX1 antagonist project, parental HEK293 cells, Fluo-4 calcium flux; actives 2% (n = 4,000); Fluo-4 calcium fluorescence, FDSS; shares compounds with MrgX1 antagonist; AID 624111, 2012; fluorescence ratio F(max-min)/F0 at 10 µM;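 active means duplicate-averaged calcium fluorescence ratio at least three times the standard deviation of buffer wells, a nonspecific response in parental cells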
HEK293 Ca counter: calcium response in parental HEK293 cells, primary screen, counter-screen for MrgX1 allosteric activator project, cell-based, Fluo-4 calcium flux, duplicate; shares compounds with MrgX1 antagonist; actives 0.4% (n = 4,000); AID 624114, 2012; Fluo-4 fluorescence ratio; active compounds read high; fluorescence ratio F(max-min)/F0 at 10 µM;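 active means calcium fluorescence ratio, averaged over duplicates, at least 3 SD of the buffer-well ratio, meaning a nonspecific response in receptor-free cells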;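 further: untransfected parental HEK293 lacking MrgX1 used as counterscreen for MrgX1 allosteric activators; fluorescence change taken during the second addition on a kinetic imager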
HEK293 Ca cntr2: calcium response in parental HEK293 cells, primary screen, counter-screen for MrgX1 agonist project, cell-based, Fluo-4 calcium flux, duplicate, agonist mode; shares compounds with MrgX1 antagonist; actives 8.7% (n = 4,000); fluorescence ratio F(max-min)/F0 at 10 µM; Fluo-4 calcium fluorescence (FDSS); active compounds read high; AID 624115, 2012;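 active means calcium fluorescence ratio at least three times the spread of buffer wells, meaning a non-specific response in parental cells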
* marks the source's active call; other numbers are inactive results; i = inactive; · = not tested or not shown; ! = not confirmed by another sample.

SMILES | RGS4 inh | MrgX1 ag | MrgX1 allo act | RGS4 pot | MrgX1 antagonist | MrgX1 antag conf | HEK293 Ca flux | HEK293 Ca counter | HEK293 Ca cntr2
C=C(C)Cn1c(SCC(=O)N/N=C/c2cccc(O)c2)nc2ccccc2c1=O | i | i | i | i | i | · | · | · | ·
Cc1c(/C=N/NC(=O)c2ccc(O)cc2)c2ccccn2c1C(=O)c1ccc(F)cc1 | i | i | i | i | i | · | · | · | ·
N=C1SC(c2ccccc2)C(=O)N1c1ncc(Cc2ccccc2)s1 (stereo unspecified) | i | i | i | i | i | · | · | · | ·
CCSc1ccccc1C(=O)N1CCC2(CC1)CC(=O)c1ccccc1O2 | i | i | i | i | i | · | · | · | ·
Cc1oc2c(CN(C)C)c(O)ccc2c(=O)c1-c1ccc2ccccc2n1 | i | i | i | i | -8.6* | i | i | i | i
Cc1ccc(N2CCN(S(=O)(=O)c3ccc4c(c3)n(C)c(=O)c(=O)n4C)CC2C)cc1 (stereo unspecified) | i | i | i | i | i | · | · | · | ·
CCOC(=O)c1ccc(NC(=O)c2ccc(C)c(S(=O)(=O)N3CCOCC3)c2)cc1 | i | i | i | i | -11* | 21%* | i | i | i
COC(=O)CCn1nnc(-c2cccs2)n1 | i | i | i | i | -6.8* | 75%* | i | i | i
COC(=O)c1c(NC(=O)CC2SC(N)=NC2=O)sc2c1CCCC2 (stereo unspecified) | i | i | i | i | i | · | · | · | ·
Cc1c(C(=O)O)[nH]c2c1C(=O)CC(c1ccc(Cl)cc1)C2 (stereo unspecified) | i | i | i | i | -4.5* | i | i | i | i
CCOC(=O)C1CCN(C(=O)CCCOc2ccccc2)CC1 | i | i | i | i | i | · | · | · | ·
COc1ccc(COc2cccc3ccc(C)nc23)cc1F | i | i | i | i | i | · | · | · | ·
CCOC(=O)C1(Cc2ccccc2)CCCN(CCO)C1 (stereo unspecified) | i | i | i | i | -5* | i | i | i | i
CC1CN(c2cc(-c3ccccc3)c3ccccc3n2)CC(C)O1 (stereo unspecified) | i | i | i | i | i | · | · | · | ·
Cc1ccc(-c2cc(C(=O)Nc3ccc(S(=O)(=O)Nc4ncccn4)cc3)c3ccccc3n2)cc1 | i | i | i | i | -5.7* | i | i | i | i
O=c1[nH]c(CO)nc2c1oc1ccccc12 | i | i | i | i | -6.7* | i | i | i | i
O=C(c1cc(-c2ccc(Cl)cc2Cl)on1)N1CCCCCC1 | i | i | i | i | -5.3* | i | i | i | i
COc1ccccc1/C=C/C=N/n1c(-c2n[nH]c3c2CCC3)n[nH]c1=S | i | i | i | i | i | · | · | · | ·
COc1ccc(S(=O)(=O)n2cnc3cc(C)c(C)cc32)cc1 | i | i | i | i | i | · | · | · | ·
COCc1cc(C)nc(NC2CCCCC2)c1C#N | · | i | i | · | i | · | · | · | ·
O=C(CSc1nnnn1-c1cccc2c1CCCC2)NC1CCCC1 | i | i | i | i | -4.5* | i | i | i | i
CCOC(=O)C1=C(COC(=O)/C=C/c2ccccc2F)NC(=O)NC1C (stereo unspecified) | i | i | i | i | i | · | · | · | ·
COc1ccccc1NS(=O)(=O)c1cc(C(=O)NCC(c2ccco2)N(C)C)ccc1C (stereo unspecified) | i | i | i | i | i | · | · | · | ·
O=C(CSCc1ccccc1)Nc1ccccc1C(=O)Nc1ccc(C(=O)O)cc1 | i | i | i | i | i | · | · | · | ·
O=C(CCN1CCCCC1)c1ccccc1 | i | i | i | i | i | · | · | · | ·
SMILES | RGS4 inh | MrgX1 ag | MrgX1 allo act | RGS4 pot | MrgX1 antagonist | MrgX1 antag conf | HEK293 Ca flux | HEK293 Ca counter | HEK293 Ca cntr2
CCOC(=O)c1cnc2c(-c3ccccc3)cnn2c1C | i | i | i | i | -5* | i | i | i | i
[O-]C1=N/[N+](=C/c2ccccc2Cl)CC1 | i | i | i | i | i | · | · | · | ·
Nc1cccnc1Sc1cc(Cl)c(Cl)cc1Cl | i | i | i | i | -6.5* | i | i | i | i
O=C(NNC1=C(C(=O)C(F)(F)F)CCC1)c1ccccc1O | i | i | i | i | i | · | · | · | ·
COC(=O)c1sccc1NC(=O)c1cc(-c2cc(C)ccc2C)nc2ccccc12 | i | i | i | i | i | · | · | · | ·
CCOc1ccc(C(=O)CCC(=O)Nc2ccc(C)cn2)cc1 | i | i | i | i | -5.7* | 81%* | i | i | i
Cc1sc(NC(=O)c2sc3nc4c(C)cccc4cc3c2N)c(C#N)c1C | i | i | i | i | -6.2* | 60%* | i | i | i
CCCSc1cc(N2CCCC2)nc(-c2ccccc2)n1 | i | i | i | i | -5.7* | i | i | i | i
Cc1ccc(C)c(CN2CCC(n3nccc3NC(=O)CCCc3ccccc3)CC2)c1 | i | i | i | i | i | · | · | · | ·
CC(=O)NC1C(=O)N(CCN2CCOCC2)c2ccc(Br)cc21 (stereo unspecified) | i | i | i | i | -9.3* | i | i | i | 47*
N#Cc1nc(Cc2ccccc2)oc1NCCN1CCOCC1 | i | i | i | i | -7.5* | i | i | i | i
